Measured values: ChEMBL document CHEMBL1142383, “Discovery of potent cholecystokinin-2 receptor antagonists: elucidation of key pharmacophore elements by X-ray crystallographic and NMR conformational analysis” (Bioorg Med Chem, 2008)

Tests used:
[1] = biological target: T1, Gastrin/cholecystokinin type B receptor (Homo sapiens, UniProt P32239); experiment: Displacement of [125I]CCK8S from human CCK2R
T1 sequence (P32239 whole entry): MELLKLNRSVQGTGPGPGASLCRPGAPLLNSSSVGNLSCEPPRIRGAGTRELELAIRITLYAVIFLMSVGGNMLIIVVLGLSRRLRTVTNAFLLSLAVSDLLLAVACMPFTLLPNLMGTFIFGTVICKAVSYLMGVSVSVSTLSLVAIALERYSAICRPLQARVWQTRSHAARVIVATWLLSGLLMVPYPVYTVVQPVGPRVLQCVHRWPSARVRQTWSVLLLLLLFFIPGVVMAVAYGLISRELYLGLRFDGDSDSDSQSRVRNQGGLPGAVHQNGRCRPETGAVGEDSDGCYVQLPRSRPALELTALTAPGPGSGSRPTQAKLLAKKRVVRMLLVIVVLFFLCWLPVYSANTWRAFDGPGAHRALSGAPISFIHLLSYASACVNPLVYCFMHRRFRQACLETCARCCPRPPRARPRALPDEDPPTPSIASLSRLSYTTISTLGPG
Outline: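 Radioligand competition binding at human CCK-2R against [125I]-CCK-8S. The pIC50 is the concentration displacing 50% of tracer binding, converted to pKi by the Cheng–Prusoff method.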

[2] = biological target: T2, Cholecystokinin receptor type A (Homo sapiens, UniProt P32238); experiment: Displacement of [125I]CCK8S from human CCK1R
T2 sequence (P32238 whole entry): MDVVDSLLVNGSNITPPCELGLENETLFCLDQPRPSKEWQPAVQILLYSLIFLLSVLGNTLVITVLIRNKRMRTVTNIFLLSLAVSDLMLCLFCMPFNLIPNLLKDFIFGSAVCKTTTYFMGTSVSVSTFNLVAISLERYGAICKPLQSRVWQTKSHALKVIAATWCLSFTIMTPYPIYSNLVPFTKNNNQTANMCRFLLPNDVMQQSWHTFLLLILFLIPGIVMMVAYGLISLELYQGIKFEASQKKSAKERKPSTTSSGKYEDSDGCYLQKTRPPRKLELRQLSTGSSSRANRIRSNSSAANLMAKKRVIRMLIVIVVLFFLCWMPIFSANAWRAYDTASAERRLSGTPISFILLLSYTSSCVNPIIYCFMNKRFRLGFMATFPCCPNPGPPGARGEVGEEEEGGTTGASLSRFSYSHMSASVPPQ

[3] = Clearance in rat at 2 umol/kg, iv; format: ADME, organism-based; settings: in vivo
Outline: (§1)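 Rat pharmacokinetics after an intravenous dose of […]. Clearance and half-life were derived from the iv dosing.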

[4] = Bioavailability in rat at 2 umol/kg, po; format: ADME, organism-based; settings: in vivo
Outline: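 Rat oral dosing at […]. Bioavailability is reported as relative fraction absorbed (%F) from the po dose.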

[5] = Half life in rat at 2 umol/kg, iv; format: ADME, organism-based; settings: in vivo; outline: as §1
[6] = Metabolic stability in human liver microsome assessed as compound remaining after 30 mins; format: ADME; settings: liver microsomes, read-out: Stability
Outline: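 Incubation for 30 min with pooled human liver microsome preparations (n = 20). Stability is expressed as percent of parent remaining.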

| Ki [1] | Ki [2] | clearance [3] | bioavailability [4] | half-life [5] | remaining at 0.5 h [6] | SMILES |
| --- | --- | --- | --- | --- | --- | --- |
| 5.01 µM | > 10 µM |  |  |  |  | Cc1nc2cccc(S(=O)(=O)Nc3cc(Br)ccc3C(=O)N3CCCCC3)c2s1 |
| 3.16 µM | > 10 µM |  |  |  |  | O=C(c1ccc(Br)cc1NS(=O)(=O)c1ccc2ncsc2c1)N1CCCCC1 |
| 0.501 µM | > 10 µM |  |  |  |  | O=C(NCc1ccc(Cl)cc1)c1ccc(Br)cc1NS(=O)(=O)c1cccc2nsnc12 |
| 0.794 µM | > 10 µM |  |  |  |  | Cn1nc2cccc(S(=O)(=O)Nc3cc(Br)ccc3C(=O)N3CCCCC3)c2n1 |
| > 10 µM | > 10 µM |  |  |  |  | Cn1nc2ccc(S(=O)(=O)Nc3cc(Br)ccc3C(=O)N3CCCCC3)cc2n1 |
| 0.0794 µM | > 10 µM |  |  |  |  | O=C(c1ccc(Br)cc1NS(=O)(=O)c1cccc2scnc12)N1CCCCC1 |
| 0.794 µM | > 10 µM |  |  |  |  | O=C(c1ccc(Br)cc1NS(=O)(=O)c1cccc2ncsc12)N1CCCCC1 |
| 1.58 µM | > 10 µM |  |  |  |  | O=C(c1ccc(Br)cc1NS(=O)(=O)c1cccc2[nH]cnc12)N1CCCCC1 |
| 2 µM | > 10 µM |  |  |  |  | Cn1nnc2c(S(=O)(=O)Nc3cc(Br)ccc3C(=O)N3CCCCC3)cccc21 |
|  | > 10 µM | 13.8 mL/min/kg | 50% | 20.4 min | 21% | O=C(c1ccc(Br)cc1NS(=O)(=O)c1cccc2nccnc12)N1CCCCC1 |
